In experiment [1] the test system is T47D. Briefly: Inhibition of mitochondrial ETC complex 1 in human T47D cells assessed as inhibition of oxygen consumption at 0.01 uM after 10 mins by Clarke-type electrode analysis. The format is cell-based. Summed up: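 Intact T47D cells; O2 consumption read on a Clark-type electrode after acute (5–10 min) compound exposure. Value is % inhibition of O2 consumption rate versus untreated control. Rotenone reference tested at 1, 10 and 100 nM. Mean of two independent experiments.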

The test system of experiment [2] is T47D. Briefly: Inhibition of mitochondrial ETC complex 1 in human T47D cells assessed as inhibition of oxygen consumption at 0.01 uM after 2 hrs by Clarke-type electrode analysis. It is filed as cell-based. Summed up:
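T47D cells treated 2 h in culture dishes with compound (10 μM; rotenone 0.01 μM), then detached and washed. O2 consumption measured with a Clark-type electrode. Value is % inhibition versus untreated control.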

Experiment [3] has as its system T47D. Kind of experiment: Inhibition of mitochondrial ETC complex 1 in human digitonin-permeabalized T47D cells assessed as inhibition of malate/pyruvate-initiated respiration at 0.01 uM after 2 hrs by Clarke-type electrode analysis. It is filed as cell-based. The procedure, abridged: (§1)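 After 2 h pretreatment (rotenone 0.01 μM; test agents 10 μM), cells were detached and permeabilised with digitonin. Additions made in sequence: malate/pyruvate (complex I) or succinate (complex II), antimycin A to block complex III, then TMPD/ascorbate (complex IV) to restart respiration. Clark-electrode O2 consumption slopes were normalised to untreated control.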

Experiment [4] deals with T47D. Briefly: Inhibition of mitochondrial ETC complex 4 in human digitonin-permeabalized T47D cells assessed as inhibition of ascorbate/TMPD-initiated respiration at 0.01 uM after 2 hrs by Clarke-type electrode analysis in presence of antimycin A. The format is cell-based. The procedure, abridged: as §1
Experiment [5] relates to T47D. Kind of experiment: Inhibition of mitochondrial ETC complex 2 in human digitonin-permeabalized T47D cells assessed as inhibition of succinate-initiated respiration at 0.01 uM after 2 hrs by Clarke-type electrode analysis. It is filed as cell-based. The procedure, abridged: as §1
Experiment [6] deals with Mitochondrial complex I (NADH dehydrogenase). Kind of experiment: Inhibition of mitochondrial ETC complex 1 in human T47D cells assessed as inhibition of 1,10-phenanthroline-induced HIF1 activation incubated for 30 mins prior to 1,10-phenanthroline-challenge measured after 16 hrs by luciferase reporter assay. It is filed as cell-based. The procedure, abridged: (§2)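 pHRE-luc reporter transfected T47D cells were exposed for 16 h to hypoxia (1% O2) or to chemical hypoxia (10 μM 1,10-phenanthroline) in the presence of compound. The highest concentration tested was 30 μM. Luciferase signal was expressed as % inhibition of the induced control. IC50 and 95% CI came from one representative concentration-response experiment run in triplicate. Cycloheximide at 10 μM served as control.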

Experiment [7] deals with T1, Mitochondrial complex I (NADH dehydrogenase) (Homo sapiens) (UniProt P03923+O95299+O00217+P03901+P56556+P03886+O95139+O00483+Q86Y39+P17568+P03891+O75306+P03915+P51970+O43674+P03905+P03897+O14561+O15239+O43181+O43676+O43677+O43678+O43920+O75251+O75380+O75438+O75489+O95167+O95168+O95169+O95178+O95182+O95298+O96000+P19404+P28331+P49821+P56181+Q16718+Q16795+Q8N183+Q9BU61+Q9NRX3+Q9NX14+Q9P032+Q9P0J0+Q9UI09+Q9Y375+Q9Y6M9). Briefly: Inhibition of mitochondrial ETC complex 1 in human T47D cells assessed as inhibition of 1% O2-induced HIF1 activation at 30 uM incubated for 30 mins prior to 1% O2-challenge measured after 16 hrs by luciferase reporter assay. It is filed as cell-based. Summed up:
as §2
In general terms: A reporter such as luciferase makes a cellular process visible.

Experiment [8] has as its system T47D. Briefly: Inhibition of mitochondrial ETC complex 1 in human T47D cells assessed as inhibition of oxygen consumption at 10 uM after 2 hrs by Clarke-type electrode analysis. The format is cell-based. Summed up:
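T47D cells were pretreated with 10 μM compound, or 0.01 μM rotenone, for 2 h. Cells were then detached and washed, and the oxygen consumption rate was measured with a Clarke-type electrode. Results are % inhibition relative to untreated controls.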

The test system of experiment [9] is T47D. Briefly: Inhibition of mitochondrial ETC complex 1 in human T47D cells assessed as inhibition of oxygen consumption at 30 uM after 5 to 10 mins by Clarke-type electrode analysis. The format is cell-based. The procedure, abridged:
(§3)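 For acute exposure, intact T47D cells received compound at 3, 10 or 30 μM for 5–10 min. Oxygen consumption was then measured with a Clarke-type electrode, with rotenone at 1–100 nM as control. Results are % inhibition of the untreated rate, averaged over two independent experiments with deviation from the average.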

For experiment [10], the target named is Mitochondrial complex I (NADH dehydrogenase). Briefly: Inhibition of mitochondrial ETC complex 1 in human T47D cells assessed as inhibition of 1% O2-induced HIF1 activation incubated for 30 mins prior to 1% O2-challenge measured after 16 hrs by luciferase reporter assay. It is filed as cell-based. Summed up: as §2
The next experiment relates to MDA-MB-231. Kind of experiment: Antiproliferative activity against human MDA-MB-231 cells at 1 to 10 uM after 48 hrs by SRB assay. The format is functional, cell-based. The procedure, abridged: (§4)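 T47D or MDA-MB-231 breast tumor cells were exposed to 1, 3, 10 and 30 μM for 48 h or 144 h (6 d). For the 6 d exposure, medium was replaced after 3 days with fresh medium containing compound. Stocks were 4 mM in 2-propanol, with final solvent below 0.75%. Viability was measured by sulforhodamine B and expressed as % inhibition of the untreated control: [1−(OD treated/OD control)]×100.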
For orientation: In SRB staining, fixed cells bind dye roughly in proportion to their protein.

For experiment [11], the target named is T1, Mitochondrial complex I (NADH dehydrogenase) (Homo sapiens). Briefly: Inhibition of mitochondrial ETC complex 1 in human T47D cells assessed as inhibition of 1,10-phenanthroline-induced HIF1 activation at 30 uM incubated for 30 mins prior to 1,10-phenanthroline-challenge measured after 16 hrs by luciferase reporter assay. The format is cell-based. Summed up:
as §2

Experiment [12] concerns T47D. Kind of experiment: Antiproliferative activity against human T47D cells at 1 to 10 uM after 48 hrs by SRB assay. It is filed as functional, cell-based. Summed up:
as §4

For experiment [13], the system named is T47D. Briefly: Inhibition of mitochondrial ETC complex 1 in human T47D cells assessed as inhibition of oxygen consumption at 10 uM after 10 mins by Clarke-type electrode analysis. The format is cell-based. Summed up:
as §3

The source of these data is ChEMBL document CHEMBL2346643, “Semisynthetic studies identify mitochondria poisons from botanical dietary supplements--geranyloxycoumarins from Aegle marmelos” (Bioorg Med Chem, 2013).

The source made the active and inactive calls. The calls are words filed in the database; no cut-off is given here.

The term inhibition denotes the drop in the measured response relative to a control, in per cent. Take `C=C(C)[C@H]1Cc2c(ccc3c2O[C@@H]2COc4cc(OC)c(OC)cc4[C@@H]2C3=O)O1`: the inhibition with T47D [1] was found to be 21%; in the experiment on T47D [2], 68%; in the experiment on T47D [3], 75%; in the experiment with T47D [5], 18%. Also, in the experiment on T47D [4], the inhibition entry is “inactive”.
As usually defined, the IC50 is the concentration that inhibits the measured activity by half. For `CCCCCC/C=C\CCCCCCCCCC(=O)O[C@H](CC/C(C)=C/COc1ccc2ccc(=O)oc2c1)C(C)(C)O` [R-(+)-MARMIN-6'-CIS-VACCENOATE], the half-inhibitory concentration (IC50) in experiment [6] and in [10] was > 30 µM throughout. The inhibition is 20% in [7]; -6% with T47D [8]; 20% in the experiment on T47D [9]; 20% in experiment [11]; 5% in the experiment with T47D [13]. Further, the result with MDA-MB-231 and in the experiment with T47D [12] was Active.
